Active and inactive are the calls of the source. The rule behind the calls is not given here.
What was measured:
[1] = system: OVCAR-3; assay: Cytotoxicity against human OVCAR-3 cells after 48 hrs by sulforhodamine B assay; format: functional; conditions: OVCAR-3, 48 h
Method in brief: (§1)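 Cells grown in RPMI 1640 with 5% FBS at 37 °C, 5% CO2, with penicillin/streptomycin. Treated for 48 h with compound in DMSO/RPMI at […]. Fixed with 50% trichloroacetic acid, protein stained with sulforhodamine B and read at 540 nm. TGI (total growth inhibition) obtained by non-linear regression of the concentration–response curves.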

[2] = system: UACC-62; assay: Cytotoxicity against human UACC62 cells after 48 hrs by sulforhodamine B assay; format: functional; conditions: UACC-62, 48 h; method in brief: as §1
[3] = system: Mus musculus; assay: Acute toxicity in BALB/C mouse assessed as reduction of body weight at up to 3 mg/kg, ip after 15 days; format: organism-based; design: dose 3 mg/kg, route intraperitoneal; conditions: in vivo, 360 h
Method in brief: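 Balb/C mice (n = 8/group) carrying Ehrlich footpad tumours, given ip doses every third day from day 3 (four treatments), vehicle 0.9% saline. Animals weighed and watched for toxicity throughout; body-weight loss recorded at the end of the experiment, day 15.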

[4] = system: NCI-H460; assay: Cytotoxicity against human NCI-H460 cells after 48 hrs by sulforhodamine B assay; format: functional; conditions: NCI-H460, 48 h; method in brief: as §1
[5] = Cytotoxicity against human PCO3 cells after 48 hrs by sulforhodamine B assay; format: functional; conditions: PCO3, 48 h; method in brief: as §1
[6] = system: U-251; assay: Cytotoxicity against human U251 cells after 48 hrs by sulforhodamine B assay; format: functional; conditions: U-251, 48 h; method in brief: as §1
[7] = system: 786-0; assay: Cytotoxicity against human 786-0 cells after 48 hrs by sulforhodamine B assay; format: functional; conditions: 786-0, 48 h; method in brief: as §1
[8] = system: Mus musculus; assay: Antiinflammatory activity in BALB/C mouse assessed as inhibition of carrageenan-induced paw edema at 5 mg/kg, ip administered 30 mins before carrageenan challenge measured before 24 hrs by plethysmometer; format: functional, organism-based; design: dose 5 mg/kg
Method in brief: (§2)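 Balb/C mice, n = 8/group. Right hind paw basal volume measured by plethysmometer. Single ip dose in 0.9% saline vehicle, then carrageenan 2.5% injected intraplantar into the right hind footpad 30 min later. Edema taken as measured minus basal volume at 1.5, 3.0, 4.5, 6.0, 24, 48 and 72 h. Expressed as % inhibition vs vehicle ± standard deviation; ANOVA.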

[9] = Antitumor activity against mouse EAC cells xenografted in BALB/C mouse assessed as inhibition of increase in tumor volume at 3 mg/kg, ip administered every 3 days measured on day 7 relative to control; format: functional; conditions: Ehrlich, route intraperitoneal
Method in brief: (§3)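 Ehrlich cells kept as ascites by weekly ip passage of 5 × 10^5 cells in mice. Balb/C mice (n = 8/group) inoculated with 2.5 × 10^6 cells into the right hind footpad. Dosed ip every third day from day 3, vehicle 0.9% saline. Tumour volume taken as plethysmometer paw volume minus basal, every third day to day 15. Reported as % inhibition vs vehicle ± SD; ANOVA.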

[10] = system: HT-29; assay: Cytotoxicity against human HT-29 cells after 48 hrs by sulforhodamine B assay; format: functional; conditions: HT-29, 48 h; method in brief: as §1
[11] = Cytotoxicity against human NCI-ADR-RES cells after 48 hrs by sulforhodamine B assay; format: functional; method in brief: as §1
[12] = system: Mus musculus; assay: Antiinflammatory activity in ip dosed BALB/C mouse assessed as inhibition of carrageenan-induced paw edema administered 30 mins before carrageenan challenge measured after 24 hrs by plethysmometer; format: functional, organism-based; method in brief: as §2
[13] = system: MCF7; assay: Cytotoxicity against human MCF7 cells after 48 hrs by sulforhodamine B assay; format: functional; conditions: MCF7, 48 h; method in brief: as §1
[14] = Antitumor activity against mouse EAC cells xenografted in BALB/C mouse assessed as reduction of tumor weight at 3 mg/kg, ip administered every 3 days measured on day 15 relative to control; format: functional; conditions: Ehrlich, route intraperitoneal
Method in brief: (§4)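 Ehrlich footpad tumour model in Balb/C mice (n = 8/group, 2.5 × 10^6 cells) with ip dosing every third day from day 3 in 0.9% saline. Mice sacrificed on day 15 and both hind paws weighed. Relative tumour weight = (tumour paw − healthy paw weight)/body weight. Reported as % inhibition vs vehicle ± SD; ANOVA.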

[15] = Antitumor activity against mouse EAC cells xenografted in BALB/C mouse assessed as inhibition of increase in tumor volume at 3 mg/kg, ip administered every 3 days measured on day 15 relative to control; format: functional; conditions: Ehrlich, route intraperitoneal; method in brief: as §3
[16] = Antitumor activity against mouse EAC cells xenografted in BALB/C mouse assessed as reduction of tumor weight at 10 mg/kg, ip administered every 3 days measured on day 15 relative to control; format: functional; conditions: Ehrlich, route intraperitoneal
Method in brief: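 Ehrlich cells (2.5 × 10^6 in 60 µL) were injected into the right hind footpad of Balb/C mice (n = 8/group). Dosing was intraperitoneal every third day from day 3, with saline 0.9% vehicle. On day 15 both hind paws were removed and weighed. Relative tumor weight was (tumor paw − healthy paw weight)/body weight, reported as % inhibition versus vehicle ± SD.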

[17] = Antitumor activity against mouse EAC cells xenografted in BALB/C mouse assessed as inhibition of tumor growth at 10 mg/kg, ip administered every 3 days measured on day 15 relative to control; format: functional; conditions: Ehrlich, route intraperitoneal
Method in brief: (§5)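 Ehrlich cells were kept as ascites by weekly peritoneal passage in mice. Balb/C mice (n = 8/group) received 2.5 × 10^6 cells in 60 µL into the right hind footpad. Dosing was intraperitoneal every third day from day 3, with saline 0.9% vehicle. Tumor volume was plethysmometer paw volume minus basal volume, read every third day to day 15, and reported as % inhibition versus vehicle ± SD.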

[18] = system: Mus musculus; assay: Acute toxicity in BALB/C mouse assessed as reduction of body weight at up to 10 mg/kg, ip after 15 days; format: organism-based; design: dose 10 mg/kg, route intraperitoneal; conditions: in vivo, 360 h
Method in brief: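 Body weight and toxicity signs were tracked in Balb/C mice (n = 8/group) carrying Ehrlich footpad tumors. Dosing was intraperitoneal every third day from day 3 after inoculation, four treatments in total, with saline 0.9% vehicle. Mice were weighed throughout until sacrifice on day 15.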

[19] = Antitumor activity against mouse EAC cells xenografted in BALB/C mouse assessed as inhibition of tumor growth at 10 mg/kg, ip administered every 3 days measured on day 7 relative to control; format: functional; conditions: Ehrlich, route intraperitoneal; method in brief: as §5
[20] = Antitumor activity against mouse EAC cells xenografted in BALB/C mouse assessed as inhibition of increase in tumor volume at 50 mg/kg, ip administered every 3 days measured on day 15 relative to control; format: functional; conditions: Ehrlich, route intraperitoneal; method in brief: as §3
[21] = Antitumor activity against mouse EAC cells xenografted in BALB/C mouse assessed as inhibition of increase in tumor volume at 50 mg/kg, ip administered every 3 days measured on day 13 relative to control; format: functional; conditions: Ehrlich, route intraperitoneal; method in brief: as §3
[22] = Antitumor activity against mouse EAC cells xenografted in BALB/C mouse assessed as reduction of tumor weight at 50 mg/kg, ip administered every 3 days measured on day 15 relative to control; format: functional; conditions: Ehrlich, route intraperitoneal; method in brief: as §4
[23] = system: Mus musculus; assay: Acute toxicity in BALB/C mouse assessed as mortality at up to 300 mg/kg, ip after 4 hrs; format: organism-based; design: dose 300 mg/kg, route intraperitoneal; conditions: in vivo
Method in brief: (§6)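 Balb/C mice (20–35 g) dosed intraperitoneally at 50, 100 and 300 mg/kg. Observed for 4 h, then daily for 14 days, for body weight loss, locomotion, behaviour (agitation, lethargy), respiration, salivation, tearing eyes, cyanosis and mortality.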

[24] = system: Mus musculus; assay: Acute toxicity in BALB/C mouse assessed as reduction of body weight at up to 50 mg/kg, ip after 15 days; format: organism-based; design: dose 50 mg/kg, route intraperitoneal; conditions: in vivo, 360 h; method in brief: as §6
[25] = system: Mus musculus; assay: Acute toxicity in BALB/C mouse assessed as mortality at up to 300 mg/kg, ip after 15 days; format: organism-based; design: dose 300 mg/kg, route intraperitoneal; conditions: in vivo, 360 h; method in brief: as §6

Row | SMILES | TGI [1] [µM] | TGI [2] [µM] | TGI [4] [µM] | TGI [5] [µM] | TGI [6] [µM] | TGI [7] [µM] | TGI [10] [µM] | TGI [11] [µM] | TGI [13] [µM] | further results
1 | COc1cccc2c1C(=O)c1c(O)c3c(c(O)c1C2=O)C[C@@](O)(C(=O)CO)C[C@@H]3O[C@H]1C[C@H](N)[C@H](O)[C@H](C)O1 [DOXORUBICIN] | 10.2 | 0.32 | 2.37 | 4.03 | 1.42 | 7.86 | 16.4 | 2.83 | 11 | Activity [3]: 2.5 g; inhibition [8]: Active; inhibition in vivo at 3 mg/kg [9]: 42.7%; inhibition [12]: Dose-dependent effect; inhibition in vivo at 3 mg/kg [14]: 28%; inhibition in vivo at 3 mg/kg [15]: 34.7%
2 | O=c1[nH]cc(F)c(=O)[nH]1 [FLUOROURACIL] |  |  |  |  |  |  |  |  |  | inhibition in vivo at 10 mg/kg [16]: 46.1%; inhibition in vivo at 10 mg/kg [17]: 57.6%; Activity [18]: Non-toxic; inhibition in vivo at 10 mg/kg [19]: 41.7%
3 | O=C1C=CC[C@H](/C=C/c2ccccc2)O1 [GONIOTHALAMIN] | 8.31 | 21.6 | 32.4 | 13.5 | 13.4 | 18.6 | 22 | 1.2 | 21.7 | inhibition in vivo at 50 mg/kg [20]: 37.4%; inhibition in vivo at 50 mg/kg [21]: 21.9%; inhibition in vivo at 50 mg/kg [22]: 25.3%; Activity [23]: Non-toxic; Activity [24]: Non-toxic; Activity [25]: Non-toxic

Source: ChEMBL document CHEMBL1240522, “Effect of goniothalamin on the development of Ehrlich solid tumor in mice” (Bioorg Med Chem, 2010)
